# rRNA inh HTS: inhibits bacterial ribosomal RNA function over humanized ribosomes | E. coli WT GFP vs humanized-ribosome RFP mutants, fluorescence, 24 h; stronger effect = lower value; DMSO median 0, no signal -100 | GFP signal change (wild-type ribosome), % (no concentration beside the values) | 350,000 compounds, 1.6% hits | AID 720706;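 active = significant combined selectivity score with lowered wild-type GFP, culture density cut under 30%, mutant RFP and density less affected; inactive = any of these conditions unmet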
# S100A4 inh HTS: blocks human S100A4 binding to myosin IIA peptide. P26447. S100A4/TAMRA-MyoIIA peptide fluorescence polarization. inhibition, % at 10.7 µM. 360,000 compounds, 0.14% hits. AID 652163;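 active = mean inhibition of at least 70% across replicates, with every replicate also reaching that level; inconclusive = mean inhibition reaches 70% but some replicates fall short; inactive = mean inhibition below 70%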
# Target sequence (P26447 whole entry, looked up): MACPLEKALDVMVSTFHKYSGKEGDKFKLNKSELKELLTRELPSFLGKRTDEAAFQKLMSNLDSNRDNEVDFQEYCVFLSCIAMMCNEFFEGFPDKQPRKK
#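 Material: S100A4 monomer protein | Medium: HEPES pH 7.2 with CaCl2, KCl, NaCl, DTT, Triton | Reagent: Labelled myosin peptide probe, 5 nM | Doses: One dose per compound | Times: 5 min incubation before reading | Benchmarks: Neutral control DMSO, positive control TFP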
# miR122 inh: blocks miR-122 activity in Huh7 sensor cells | activation (reporter increase), % at 12.5 µM | Huh7 miR-122 Renilla luciferase sensor, 48 h; neutral wells = 0, positive control = 100 | 340,000 compounds, 0.3% hits;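 active = mean replicate activation score at least 90 and every replicate individually at or above 90; inconclusive = only one of the two criteria met; inactive = neither criterion met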;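 note: higher luciferase means less miR-122 activity so hits act as miR-122 inhibitors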
# HIV Env fusion: inhibitors of HIV Env-mediated cell fusion; HeLa-JRFL Env/CEM21 cell fusion, luciferase; inhibition, % at 12.3 µM; 360,000 compounds, 1.1% hits; AID 651610;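 active = mean replicate inhibition score of at least 50 and every replicate individually at or above 50; inconclusive = only one of the two criteria met; inactive = mean below 50 and not all replicates reaching 50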;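 note: 0% = plate neutral controls and 100% = maraviroc near 300 nM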
# FN deposit inh: fibronectin deposition inhibition; AID 743247; 350,000 compounds, 0.086% hits; inhibition, % at 12.6 µM; AH1F fibroblasts, Alexa488-fibronectin deposition fluorescence, overnight;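 active = mean inhibition across replicates of 30% or more, regardless of how many single replicates reach that level; inconclusive = mean under 30% yet at least half of replicates reach 30%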;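 note: positive control wells lacked labelled fibronectin entirely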
#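 Measured by – fluorescence 485/525 nm · System – AH1F fibroblast monolayer, labelled fibronectin deposition · Amount – 10000 cells per well · Buffer or medium – serum-reduced DMEM (2% serum) · Doses – single dose, pinned · Also added – fluorescent fibronectin at 24 nM final · Schedule – 1 h cell attachment, overnight exposure to compound and label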
# Vif inh: inhibitors of HIV Vif | 340,000 compounds, 0.35% hits | inhibition, % at 7.49 µM | AID 602346 | HEK293T cells, Vif self-association by quenched fluorescence, imaging, 24 h; in the data active = inhibition above about 50%, passing the limit was not always enough; inconclusive = no clear call, values can overlap the other calls; inactive = below about 31%
# * hit, by the source's call; ? = inconclusive; . = no result shown; [ ] = another dose, or the depositor's remark. Shown are actives, neighbours in structure and some others; about 2.6% of the full set was active somewhere.
SMILES,rRNA inh HTS,S100A4 inh HTS,miR122 inh,HIV Env fusion,FN deposit inh,Vif inh
COc1ccccc1CC(=O)Nc1ccon1,11,-5,5,-22,-4,56*
COc1ccccc1/C=C/C(=O)N1CCC(c2ccccc2)C1 (stereo not given),-23*,-1,.,-69,-11,-11
CCCC(=O)Nc1nc2ccc(S(=O)(=O)N3CCCCC3)cc2s1,-4,-2,118*,-143,4,-8
CC1(C(=O)NS(=O)(=O)c2ccc(F)cc2F)CCN1C(=O)C1(c2ccc(Cl)cc2)CCC1 (stereo not given),-12,-1,9,9,-2,-11
N#Cc1c(-c2ccc(Cl)cc2)cc(-c2ccccc2)nc1SCC(=O)O,-49,-1,-3,27,0,0
Cc1ccc(/C=C2\SC(=S)N(NS(=O)(=O)c3ccc(C)cc3)C2=O)cc1,-40,-2,-4,8,0,-3
CC1Cc2ccccc2N1C(=O)c1ccc(N2CCCCC2)c([N+](=O)[O-])c1 (stereo not given),-30*,-7,21,.,0,-5
COc1ccc(-n2cnc3scc(-c4ccc(OC)c(OC)c4)c3c2=O)cc1,8,-4,-10,-20,-4,7
O=C1c2ccccc2C(=O)c2c1cccc2N1CCCC1,.,0,-7,-17,4,9
COc1ccc2c3c(n(C)c2c1)[C@H](CO)N(C(=O)CN1CCOCC1)CC31CN(C(=O)C2CC2)C1,4,.,.,.,.,.
C[C@H]1CN([C@@H](C)CO)C(=O)c2cccc(NC(=O)C3CCCCC3)c2O[C@@H]1CN(C)Cc1ccc(C(F)(F)F)cc1,-3,70,94*[16.7 µM],.,.,.
Cc1ccc(S(=O)(=O)N(C)C[C@@H]2Oc3ccc(N(C)C)cc3CC(=O)N([C@H](C)CO)C[C@@H]2C)cc1,-2,-10,-6[16.7 µM],.,-7,.
COCCn1c(=O)[nH]c2cc(C(=O)N3CCN(Cc4ccc5c(c4)OCO5)CC3)ccc2c1=O,13,-1,-5,19,4,-15
O=C(CCC(=O)c1cccs1)NCc1cccnc1,7,-1,-9,-19,38*,-3
Cc1ccc(/C=N/NC(=O)Cn2nnc(N)n2)cc1,5,-2,.,-21,13,24
CCn1nc(C)c(/C=N/NC(=O)Cn2nnc(N)n2)c1C,12,5,.,7,-1,59*
Cc1[nH]n(-c2ccccc2)c(=O)c1C(c1ccc(C(=O)O)cc1)c1c(C)[nH]n(-c2ccccc2)c1=O,-19*,-5,.,.,-4,-4
O=C(C[C@H]1CC[C@@H](NC(=O)c2cccc(F)c2)[C@H](CO)O1)NCc1ccc(Oc2ccccc2)cc1,-4,-2,.,69*[16.7 µM],.,.
CN=c1scc(-c2cccs2)n1/N=C/c1ccccc1O,-27*,3,.,57*,.,-15
COc1cc2c(cc1OC)C(=O)N1[C@H]3c4cc(Cl)ccc4OC[C@@H]3[C@H](c3ccccc3)[C@]1(C)C(=O)N2,5,-5,-6,99*,-1,-6
COC(=O)c1ccc(Oc2coc3cc(OCc4cnn(-c5ccccc5)c4)ccc3c2=O)cc1,.,.,1,-179,-1,142*
Cc1ccc(S(=O)(=O)NNC(=O)Nc2cccc(F)c2)c(C)c1,3,0,-3,.,-3,4
O=C(Nc1ccccc1F)NC1CCN(Cc2nnnn2Cc2ccc(F)cc2)CC1,.,.,2,-16,6,0
COc1ccc(NC(=O)N(C)C[C@H]2OCCCC[C@@H](C)Oc3ccc(NS(=O)(=O)c4ccc(Cl)cc4)cc3C(=O)N([C@@H](C)CO)C[C@@H]2C)cc1,1,-5,-4[16.7 µM],2[16.7 µM],3,.
O=C(OCCO)c1c(-c2ccccc2)oc2c1C(OCCO)CCC2 (stereo not given),5,-6,.,61*,.,.
SMILES,rRNA inh HTS,S100A4 inh HTS,miR122 inh,HIV Env fusion,FN deposit inh,Vif inh
CCOc1ccccc1N1CC(C(=O)Nc2ccc(S(=O)(=O)N3CCCCC3)cc2)CC1=O (stereo not given),5,7,-1,4,1,3
CN1c2ccc(-c3ccccc3F)cc2[C@@H]2[C@@H](CCN2C(=O)Nc2ccc(F)cc2)[C@@H]1CO,-8,.,1[16.7 µM],.,4,.
COc1cccc(Nc2nc(C(N)CCc3ccccc3)cs2)n1 (stereo not given),-53,6,3,70*,-6,-9
COc1ccccc1C#Cc1ccc([C@H]2[C@H](CO)N3CCCCN(S(C)(=O)=O)C[C@@H]23)cc1,7,-43,0[16.7 µM],.,.,.
COc1cc(C2C3=C(COC3=O)Oc3cc4c(cc32)OCO4)ccc1OC(C)=O (stereo not given),7,-3,13,-251,5,4
O=C(C[C@H]1CC[C@H]2[C@@H](COC[C@H](O)CN2CCc2ccccc2)O1)NCc1ccccc1,4,10,1[16.7 µM],6[16.7 µM],-10,.
C[C@H](NC(=O)[C@H]1N[C@H]2c3ccc(C4=CCCC4)c(=O)n3C[C@H]2[C@@H]1CO)c1ccccc1,0,-5,.,0[16.7 µM],.,.
COc1ccc2c3c([nH]c2c1)[C@H](CO)N(C(=O)C1CCC1)CC31CN(S(C)(=O)=O)C1,-2,-6,.,.,.,.
O=C(O)CCSc1nc2ccc(Br)cc2[nH]1,.,.,-6,.,.,39
Fc1ccc(-n2nnc(-c3nccs3)n2)cc1,-42,12,136*,-139,13,-6
C[C@@H]1CN([C@@H](C)CO)S(=O)(=O)c2ccc(C3=CCCCC3)cc2O[C@@H]1CN(C)C,1,.,0[16.7 µM],2[16.7 µM],.,.
Cc1ccc(NC(=O)Cn2c(O)c(N=NC(N)=S)c3ccccc32)cc1,2,-5,6,8,1,66*
CN(C)CCCN(C(=O)c1ccc(S(=O)(=O)N2CCc3ccccc32)cc1)c1nc2c(Cl)cccc2s1,-40*,-1,4,-7,0,4
O=[N+]([O-])c1ccc(Sc2cccc[n+]2[O-])c2nonc12,16,-1,.,-130,51*,77*
CN1/C(=C/C=C/c2n(C)c3cc([N+](=O)[O-])c([N+](=O)[O-])cc3[n+]2C)C(C)(C)c2ccccc21,-59*,-6,-38,15,9,.

# Screening results from PubChem BioAssay.
